# Bioassay records (PubChem BioAssay)
# CRFBP-R2 block = CRF-BP/CRF-R2 complex antagonism. HEK293 CRF-R2/CRF-BP, CRF-induced calcium fluorescence. inhibition, % at 11.8 µM. 350,000 compounds, 0.59% hits;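 active = inhibition of the ligand-induced calcium signal above about 50% at the single tested concentration, limit read from the data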
# IMP-1 inh-1 = blocks Pseudomonas aeruginosa IMP-1 metallo-beta-lactamase; purified IMP-1, nitrocefin hydrolysis, epi-absorbance fluorescence; 290,000 compounds, 0.45% hits; AID 1556; inhibition, % at 5.6 µM;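 active = inhibition above the mean plus 3 SD of all compounds in the same screening run, cut at about 4.5% in these data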;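 note: 0% = IMP-1 with DMSO and 100% = DMSO wells lacking enzyme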
#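 Assay system: purified recombinant IMP-1 beta-lactamase. Input: IMP-1 0.2 nM before substrate addition. Buffer or medium: Zinc- and detergent-supplemented HEPES buffer, pH 7.1. Schedule: 25 °C, 15 min preincubation, 25 min reaction. Signal: Epi-absorbance fluorescence, 480 nm excitation, 530 nm emission. Evaluation: percent inhibition from optical density relative to buffer-blank wells.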
# CRFR2-BP ag = CRF-BP/CRF-R2 complex agonism | HEK293 CRF-R2/CRF-BP, calcium dye fluorescence (FLIPR); percent of saturating CRF peptide response | activation, % at 13.2 µM | 350,000 compounds, 0.46% hits;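 active = activation of at least 50%, plus an integration ratio under a set limit after plate pattern correction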;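 note: plate controls were neutral control wells without compound for no effect and CRF at EC100 for full effect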
# VIM-2 inh = inhibitors of Pseudomonas aeruginosa VIM-2 metallo-beta-lactamase | purified VIM-2, nitrocefin hydrolysis, epi-absorbance fluorescence | inhibition, % at 5.6 µM | 290,000 compounds, 0.89% hits;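 active = inhibition above the mean of all tested compounds plus 3 SD, cutoff set per screening run, cut at about 7.5% in these data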;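 note: red hydrolysis product quenches plate fluorescence so inhibitors raise well fluorescence; 0% = enzyme with DMSO and 100% = DMSO without enzyme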
# TRPML3 agonist = activates the human TRPML3 channel; HEK293 TRPML3-YFP, Fluo-8 calcium fluorescence; 100% = the carbachol control signal; AID 1448; activation, % at 3 µM; Q8TDD5; 220,000 compounds, 0.29% hits;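 active = activation above its plate's cutoff, the mean activation of the plate's test wells plus 3 SD, cut at about 12% in these data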;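 note: 0% = DMSO only wells and 100% = carbachol wells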
# Target sequence (Q8TDD5 whole entry, looked up): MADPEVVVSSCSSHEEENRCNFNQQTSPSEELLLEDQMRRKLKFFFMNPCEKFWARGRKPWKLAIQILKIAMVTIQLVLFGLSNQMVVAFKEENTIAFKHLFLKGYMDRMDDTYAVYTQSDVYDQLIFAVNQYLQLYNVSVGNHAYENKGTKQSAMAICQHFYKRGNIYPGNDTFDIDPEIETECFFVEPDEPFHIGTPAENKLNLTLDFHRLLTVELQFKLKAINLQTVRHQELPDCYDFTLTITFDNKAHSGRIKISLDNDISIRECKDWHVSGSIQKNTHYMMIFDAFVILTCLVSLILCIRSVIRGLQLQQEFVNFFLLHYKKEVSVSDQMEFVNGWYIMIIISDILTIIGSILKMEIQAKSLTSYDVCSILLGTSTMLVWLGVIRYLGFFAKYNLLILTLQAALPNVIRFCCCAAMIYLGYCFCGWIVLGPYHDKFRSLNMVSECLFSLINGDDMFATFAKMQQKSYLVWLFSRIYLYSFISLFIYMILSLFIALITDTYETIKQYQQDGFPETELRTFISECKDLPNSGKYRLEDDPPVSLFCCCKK
#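 Test system: HEK293 cells stably carrying human TRPML3-YFP; Doses: single dose, 3 µM final nominal compound, 0.3% DMSO final; Schedule: dye loading 1 h 37 °C then 30 min ambient, 125 s read; Technique: Fluo-8 calcium fluorescence; Benchmarks: high control carbachol 87 µM, low control DMSO.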
# TRPN1 ag = activates the zebrafish TRPN1 channel; AID 1424; activation, % at 3 µM; 220,000 compounds, 0.18% hits; HEK293 zebrafish TRPN1-YFP, Fluo-8 calcium fluorescence; 100% = response to 87 µM carbachol;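 active = activation above its plate's cutoff, the mean activation of test wells on that plate plus 3 SD, cut at about 19% in these data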;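 note: 0% = DMSO alone and 100% = 87 µM carbachol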
#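 Material – zebrafish TRPN1-YFP in HEK293 cells · Doses – 3 µM single point · Schedule – dye 1 h 37 °C plus 30 min RT · Signal – Fluo-8 calcium fluorescence, excitation 470-495 nm, emission 515-575 nm · Read-out – % activation versus carbachol response · Control set – carbachol high, DMSO low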
# IMP-1 inh-2 = selectivity counter-screen for VIM-2 inhibitors: IMP-1 metallo-beta-lactamase inhibitors | inhibition, % at 5.6 µM | shares compounds with VIM-2 inh | 1,300 tested, under 10 active | AID 1856 | purified IMP-1, nitrocefin hydrolysis, epi-absorbance fluorescence; call rule not given here;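 note: 0% = enzyme with vehicle and 100% = vehicle without enzyme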
# VIM-2 FRET ctr = counter-screen for VIM-2 inhibitors: epi-absorbance artifacts via FRET. inhibition, % at 5.6 µM. 1,300 compounds, 23% hits. purified VIM-2, CCF2 FRET substrate hydrolysis. shares compounds with VIM-2 inh;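 active = inhibition above the mean of all tested compounds plus 3 SD, cut at about 19% in these data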;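 note: 0% = VIM-2 plus DMSO and 100% = no enzyme wells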
# TEM-1 inh = TEM-1 inhibition, counter-screen for VIM-2 inhibitors. shares compounds with VIM-2 inh. Purified TEM-1, nitrocefin hydrolysis, epi-absorbance fluorescence. inhibition, % at 5.6 µM. 1,300 compounds, 3% hits. AID 1866;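 active = inhibition above that campaign's mean inhibition plus 3 SD, cut at about 0.46% in these data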;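 note: 0% = TEM-1 with DMSO and 100% = TEM-1 with 100 µM potassium clavulanate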
# VIM-2 confirm 2 = confirmation of P. aeruginosa VIM-2 metallo-beta-lactamase inhibitors. shares compounds with VIM-2 inh. purified VIM-2, nitrocefin hydrolysis, epi-absorbance. inhibition, % at 5.6 µM. 1,300 compounds, 96% hits;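 active = inhibition of the VIM-2 beta-lactamase enzyme above about 11% from the earlier first-round screen, limit read from the data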;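 note: 0% = VIM-2 with DMSO and 100% = buffer wells without enzyme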
# Active calls of the source: *; . = not tested or not shown. Sampled rows, rich in hits. Any-hit rate of the full collection: about 2.1%.
SMILES,CRFBP-R2 block,IMP-1 inh-1,CRFR2-BP ag,VIM-2 inh,TRPML3 agonist,TRPN1 ag,IMP-1 inh-2,VIM-2 FRET ctr,TEM-1 inh,VIM-2 confirm 2
CCC(C)(C)C1CCc2[nH]nc(C(=O)NC(C)C)c2C1 (stereo not drawn),6,.,-6,.,.,.,.,.,.,.
CCC(C)N=Cc1c(Nc2ccccc2)nc2c(C)cccn2c1=O (stereo not drawn),-3,-1,2,-1,0,1,.,.,.,.
Cc1c(NC(=O)c2c(N)sc3c2CCCC3)c(=O)n(-c2ccccc2)n1C,1,-3,0,-3,1,-1,.,.,.,.
O=[N+]([O-])c1ccc(Cl)c(-c2ccc(/C=N/c3c(-c4ccco4)nc4ccccn34)o2)c1,-50,-2,4,-2,0,0,.,.,.,.
COc1ccc(N(C)C(=O)c2cc3c(Cl)nc4ccccc4c3s2)cc1,-19,-5,0,-2,0,-1,.,.,.,.
Cc1ccc(NC(=O)C(C)S)cc1 (stereo not drawn),-25,-1,0,9.6*,-1,1,1,4,-6,30*
CC(=O)c1cc(N2CCOCC2)ccc1[N+](=O)[O-],9,-1,0,-2,0,1,.,.,.,.
CSc1nc(NCc2ccccc2)c2c3c(sc2n1)CN(C)CC3,-24,0,1,4,1,0,.,.,.,.
COc1cc(Br)cc2cc(C(=O)OC3CCN(C)CC3)c(=O)oc12,-8,-1,2,14*,1,0,-3,1,-6,22*
Cn1c(C(=O)NCCCN2CCN(c3ccccc3F)CC2)cc2c(=O)n(C)c3ccccc3c21,4,-1,2,15*,0,-1,-3,-3,-6,25*
CCN(CC)CCCNC(=O)c1cc2c(=O)n(CC)c3ccccc3c2s1,10,-2,0,14*,.,.,-2,1,-5,21*
O=C(C1CCCN1S(=O)(=O)c1ccc(Cl)cc1)N1CCCCC1 (stereo not drawn),20,-3,-3,-1,.,.,.,.,.,.
Cc1cccc(NC(=O)CSc2nc3ccccc3nc2N2CCCC2)c1C,24,-2,-4,-2,.,.,.,.,.,.
CN1CCN(c2ccc(NC(=S)NC(=O)c3cccc4ccccc34)cc2)CC1,-14,1,0,20*,.,.,-2,-8,-6,29*
CC(=O)Nc1ccc(Nc2nc(C)nc3c2oc2ccccc23)cc1,4,0,0,18*,1,0,-4,1,-7,29*
O=Cc1ccc2ccc3cccnc3c2n1,2,-1,-4,59*,.,.,-4,-5,-5,70*
CC(c1ccccc1)n1c(Cn2ncc3ccccc3c2=O)n[nH]c1=S (stereo not drawn),6,-3,-1,-2,2,0,.,.,.,.
NS(=O)(=O)c1ccc2c(c1)oc(=O)c1cc(S(N)(=O)=O)ccc12,3,-2,0,0,2,2,.,.,.,.
COc1ccc(C(=O)Nc2ccc(C(=O)N3CCCCC3C)cc2)c(OC)c1OC (stereo not drawn),-9,-2,1,-1,.,.,.,.,.,.
CCc1ccc(CN2CCC(n3nccc3NC(=O)c3ccccc3OC)CC2)o1,-3,.,0,.,.,.,.,.,.,.
COc1cc(-c2noc(C)c2C#Cc2nccn2C)cc(OC)c1OC,3,-2,-1,30*,.,.,-2,-15,-1,46*
COc1ccc(CNC(=O)CN(C(=O)c2csnn2)c2cccc(C(C)=O)c2)cc1,-1,0,-1,-2,.,.,.,.,.,.
O=C1C(=O)N(c2nccs2)C(c2ccccc2F)/C1=C(\O)c1ccc2c(c1)OCCO2 (stereo not drawn),-6,1,-2,21*,.,.,-3,33*,-5,22*
Cn1c(C(=O)NC2CCCC2)cc2c(=O)n(C)c3ccccc3c21,1,-1,-4,18*,0,1,-3,-3,-6,21*
COC(=O)c1cc(Cn2nc(C(=O)O)c3ccccc3c2=O)oc1C,-13,0,-3,2,.,.,.,.,.,.
SMILES,CRFBP-R2 block,IMP-1 inh-1,CRFR2-BP ag,VIM-2 inh,TRPML3 agonist,TRPN1 ag,IMP-1 inh-2,VIM-2 FRET ctr,TEM-1 inh,VIM-2 confirm 2
CCOc1ccc(C(C)=O)cc1COc1cccnc1[N+](=O)[O-],9,-2,0,1,.,.,.,.,.,.
Cc1ccc(-c2nn3cnnc3c3ccccc23)cc1C,-20,-1,-1,24*,1,0,0,6,1.6*,39*
COc1cccc(C(=O)CC(C#N)c2ccc(F)cc2)c1 (stereo not drawn),19,-2,1,-3,.,.,.,.,.,.
CN(C)CCN1CCc2ccccc21,11,-6,0,23*,1,1,-3,-4,-6,11*
CCOC(=O)c1c(NC(=O)CSc2ncn[nH]2)sc(C(C)=O)c1C,-4,-4,-1,24*,.,.,-2,-2,-6,32*
Cc1c(OCC(=O)NCc2cccnc2)ccc2c3c(c(=O)oc12)CCC3,-12,0,-1,27*,.,.,-4,-1,-11,31*
Cc1cc(-c2ccco2)n2c(nc3ccccc32)c1C#N,4,-2,1,18*,0,0,-3,32*,-4,43*
Cc1c(OCC(=O)NCCCN2CCOCC2)ccc2c1oc(=O)c1ccccc12,-3,-2,-2,26*,.,.,-1,1,-4,38*
Cc1c(OCC(=O)NCCCn2ccnc2)ccc2c3c(c(=O)oc12)CCCC3,-1,-3,-1,54*,.,.,-3,-8,-14,64*
CCCN1CCN(C(=O)Cn2nc(CC)n3c(cc4sccc43)c2=O)CC1,2,-1,1,33*,.,.,-2,0,-7,39*
CCCc1cc(=O)oc2cc(OCC(=O)NCCCn3ccnc3)c(Cl)cc12,-14,-3,-2,19*,.,.,-3,-4,-6,30*
CCN=C1S/C(=C/c2ccc(-c3ccc(Cl)cc3C(=O)O)o2)C(=O)N1CC,3,2,2,13*,.,.,-3,19*,-7,16*
CC1(C)OC(=O)C(=CNNc2c(Cl)cc(Cl)cc2Cl)C(=O)O1,-31,-2,-1,0,1,0,.,.,.,.
